Assay outcomes (PubChem)
Shown are actives, neighbours in structure and some others; about 3.7% of the full set was active somewhere.
Myeloid diff 2: compounds promoting myeloid differentiation; ER-HoxA9 myeloid progenitors, lysozyme-GFP differentiation, flow cytometry; calls only at 10 µM; actives 1% (n = 360,000);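 active means normalized GFP-positive differentiation at or above the plate's own cutoff, the solvent-only control mean plus 3 SD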;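 further: cells exposed to compound for four days before flow analysis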
MC4R antag cAMP: human MC4R antagonism in cAMP assay; P32245; MC4R-expressing cells, MTII-stimulated cAMP, LANCE TR-FRET; inhibition, % at 6.5 µM; actives 0.48% (n = 360,000); AID 540295;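 active means inhibition above its plate's cutoff, the mean of tested wells on that plate plus 3 SD, cut at about 29% in these data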;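 further: 0% = Melanotan II alone and 100% = Melanotan II plus saturating MCL0020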
Target sequence (P32245 whole entry, looked up): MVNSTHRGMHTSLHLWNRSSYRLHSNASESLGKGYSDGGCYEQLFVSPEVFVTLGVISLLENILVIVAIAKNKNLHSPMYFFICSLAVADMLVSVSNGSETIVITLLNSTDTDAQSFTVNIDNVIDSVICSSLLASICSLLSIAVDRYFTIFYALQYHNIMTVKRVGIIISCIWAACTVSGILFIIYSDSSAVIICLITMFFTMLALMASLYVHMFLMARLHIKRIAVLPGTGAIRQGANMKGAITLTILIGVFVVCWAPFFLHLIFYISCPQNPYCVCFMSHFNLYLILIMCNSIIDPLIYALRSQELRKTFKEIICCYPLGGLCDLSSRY
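Material: U2OS-MC4R stable cell line | Reagent: Melanotan II challenge after compound preincubation | Doses: One concentration, 6.5 µM nominal | Incubation: 30-min compound preincubation, 1-h Melanotan II challenge, 1-h detection, room temperature | Signal: TR-FRET cAMP assay | Replicates: One well per compound, no replicates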
EBI2 block: antagonists of human EBI2 receptor | P32249 | EBI2 beta-arrestin recruitment, luminescence, 7a,25-OHC stimulated | inhibition, % at 5 µM | actives 0.81% (n = 360,000) | AID 651636; in the data active means inhibition above about 38%;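 further: enzyme fragment complementation signal reports receptor beta-arrestin coupling in cells; 0% = agonist plus DMSO wells and 100% = wells without agonist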
MC4R barr agon: activates human MC4R beta-arrestin recruitment | P32245 | AID 540308 | U2OS MC4R beta-arrestin complementation, luminescence; percent of melanotan II response, DMSO zero | activation, % at 8.9 µM | actives 0.98% (n = 360,000);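 active means activation above a per-plate cutoff, the mean activation of sample wells on that plate plus 3 SD, cut at about 8% in these data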
Exocytosis inh: lytic granule exocytosis inhibition; actives 0.66% (n = 360,000); inhibition, % at 10 µM; TALL-104 LAMP-1 surface exposure, flow cytometry; cells stimulated with thapsigargin and PMA;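 active means inhibition above about 55%, limit read from the data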
Myeloid diff CP1: compounds promoting myeloid differentiation. shares compounds with Myeloid diff 2. ER-HoxA9 myeloid progenitors, GFP/Mac1 double-positive flow. calls only. actives 2% (n = 2,300);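 active means share of green or green-and-red cells above 9 and 9% in run 1 or 4 and 3% in run 2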
GFP autofluor: counter-screen for myeloid differentiation promoters: compound fluorescence; shares compounds with Myeloid diff 2; fluorescence response, % (test concentration not listed); ER-HoxA9 myeloid progenitors, no estrogen, GFP autofluorescence flow cytometry; vehicle wells 0%, positive control 100%; actives 7.4% (n = 2,300);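 active means over 5% cells positive for green fluorescent reporter, or over 2% positive for both it and APC stain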;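 further: range taken on the double positive population between DMSO and positive control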
The depositor's hits bear a star; i = inactive; ? = inconclusive; / = no result given; + = active, no number.

SMILES	Myeloid diff 2	MC4R antag cAMP	EBI2 block	MC4R barr agon	Exocytosis inh	Myeloid diff CP1	GFP autofluor
O=C1OC(COc2ccc(Br)cc2)CN1c1ccccc1 (stereo not given)	i	8.7	28.9	-2.0	0.7	/	/
CCNC(=S)NNc1nc(N2CCCCC2)nc(N2CCOCC2)n1	i	9.9	0.5	-0.2	1.7	/	/
Cc1cc(NCCNC2=CC(=O)CCC2)nc2ccccc12	i	6.4	-7.5	-1.8	-5.4	/	/
Cc1ccc2cccc(NC(=S)NC(=O)c3ccccc3)c2n1	i	20.3	12.0	6.2	3.9	i	0.6
NC(=O)C1CCN(c2nc(-c3cccnc3)cs2)CC1	i	2.1	-5.0	-1.4	5.0	/	/
CCCCN(C(=O)c1cc(S(=O)(=O)N2CCCCC2)ccc1Cl)c1c(N)n(CCC)c(=O)[nH]c1=O	i	11.8	-5.5	1.2	5.5	/	/
Cc1ccc(-n2cc(-c3ccccc3)c3c(N4CCOCC4)ncnc32)cc1	i	9.4	-4.6	0.9	3.8	/	/
CCOC(=O)[C@]12CCC=C1N(CCC1=CCCCC1)C(=O)[C@H](CC(=O)N1CCSCC1)C2	i	/	-9.2	/	-1.1	/	/
CCOC(=O)c1cc2c(=O)n3ccccc3nc2n(C(C)C)c1=NC(=O)c1c(-c2c(F)cccc2Cl)noc1C	+	7.1	11.3	0.6	-2.4	i	0.0
COc1ccc2c(COC(=O)c3cccc(S(=O)(=O)NCC(C)C)c3)cc(=O)oc2c1	i	-4.4	11.0	-2.2	16.1	/	/
CCOc1cc(CNc2ccc(N3CCCC3)cc2)cc(Cl)c1OC	?	-24.0	-7.5	-1.1	2.0	/	/
Cc1ccc(/C=N/NC(=O)CNC(=O)COc2ccc(Cl)cc2)o1	+	2.7	12.1	-4.4	4.5	i	0.4
Cc1ccccc1-c1nnc(SCC(=O)NC2CCCC2)o1	i	4.2	9.6	-0.6	0.1	/	/
COc1cc(NC(=O)Cn2cnc3c(SC)nc(N)nc32)cc(OC)c1OC	i	15.2	-6.3	-0.7	-3.2	/	/
COc1cc2c(cc1OC)C(c1ccccc1C(F)(F)F)CC(=O)N2 (stereo not given)	i	-1.3	1.3	0.6	-11.5	/	/
Cc1ccc(C(=O)NNC(=O)CSc2nnc3c(n2)[nH]c2ccc(F)cc23)cc1	i	7.3	13.4	-0.1	-1.8	/	/
Cc1cc(C)nc(SCc2ccc(C(=O)N/N=C/c3ccccn3)cc2)n1	i	-1.8	-0.3	-3.9	11.3	i	0.4
O=C(O)c1cccc(N2C(=O)c3cc([N+](=O)[O-])cc4cc([N+](=O)[O-])cc(c34)C2=O)c1	i	-5.6	8.1	-3.7	7.0	/	/
Oc1ccc(C[C@H]2CNCCN2CCc2cccc(F)c2)cc1	i	14.1	3.4	-1.6	10.9	/	/
NC(=O)c1ccsc1NC(=O)CCS(=O)(=O)c1ccc(F)cc1	+	-4.5	1.7	-4.1	4.4	i	0.0
CC(C)NC(=O)C1(C)CN(S(C)(=O)=O)CC(=O)N1CCc1ccccc1 (stereo not given)	i	/	-6.7	/	-2.3	/	/
Nc1ccc(N2CCN(c3ccc(F)cc3)CC2)cc1	+	4.4	-3.2	-0.2	-3.3	i	0.0
CCN1/C(=C/c2cccc[n+]2C)Sc2ccc(OC)cc21	?	12.3	5.9	-1.0	5.3	/	/
CC(C)N(Cc1cc2ccccc2[nH]c1=O)C(=O)C1CCCCC1	i	0.9	-1.8	2.7	10.2	i	0.4
C[C@H](CO)N1C[C@H](C)[C@@H](CN(C)C(=O)Oc2ccccc2)OCc2cn(nn2)CCCC1=O	i	4.9	-3.5	-0.3	-3.2	i	0.0
SMILES	Myeloid diff 2	MC4R antag cAMP	EBI2 block	MC4R barr agon	Exocytosis inh	Myeloid diff CP1	GFP autofluor
CC(CCc1ccccc1)NC(=O)c1nnc(Cc2ccc(Cl)cc2)o1 (stereo not given)	i	13.2	22.2	2.9	-7.4	i	0.0
O=C(NC(=S)Nc1cccc(NC(=S)NC(=O)c2ccccc2)c1)c1ccccc1	+	14.2	-1.4	-1.0	1.0	i	0.9
CC(C)(C)C(=O)/C=C1\SCC(=O)N1CC(=O)N1CCN(c2ccccc2)CC1	i	5.4	2.2	0.5	6.8	i	1.1
Cc1ccccc1Nc1nc(N)nc(COC(=O)c2ccccc2)n1	i	13.4	-14.7	1.4	-3.4	/	/
COc1cc(C2CC(=O)Nc3cc(C)c(C)cc32)cc(OC)c1OC (stereo not given)	+	-3.0	-3.3	-1.6	-2.5	i	2.1
COc1ccccc1NC(=O)c1cccc(S(=O)(=O)N2CCN(c3ccccc3)CC2)c1	i	-4.4	13.9	-1.1	7.3	i	0.0
C=C1C(=O)CC2=C1[C@](Cc1ccc(F)cc1)(C(=O)OC)N(C(=O)c1ccccc1)C2	i	/	3.0	/	0.5	/	/
CCn1nc(C(=O)Nc2nc(-c3ccccn3)cs2)c2ccccc2c1=O	i	0.6	-15.3	1.8	2.2	/	/
COc1ccc(C[C@@H]2CN3C(=NC[C@@H]3C)N2CCNC(=O)c2ccc(C)c(Br)c2)cc1	+	4.2	5.3	1.6	-3.3	i	0.0
COc1cc(-c2c(CCO)sc3ccccc23)cc(OC)c1OC	+	/	9.8	/	3.5	i	1.9
CCCCn1c(=O)c2ccccc2c2ccccc2c1=O	i	6.9	11.5	6.0	1.1	/	/
CC1(C)CC(=O)C=C(c2ccc(-c3cccc4c3sc3ccccc34)cc2)C1=O	i	4.2	6.2	0.2	-0.8	/	/
CC(=O)N1c2ccccc2NC2=C(C(=O)CCC2)C1c1ccco1 (stereo not given)	i	-2.2	-8.3	2.7	3.9	/	/
CCN(C(=O)COc1cc(=O)n(CC)c2ccccc12)c1cc(Cl)ccc1OC	i	-0.7	6.4	-0.6	9.0	i	17.1*
CCCNC(=O)NC(=O)CSc1nc2ccccc2n1CC(C)C	i	6.8	6.3	2.0	1.9	i	0.3
Cc1ccc(NC(=O)C2C(c3ccccc3)C2(Cl)Cl)c(C)c1 (stereo not given)	i	10.7	10.0	1.5	-1.5	/	/
CCOc1ccccc1-n1c(SCC(=O)N(C(C)C)C(C)C)nnc1-c1cccnc1	i	1.4	1.0	0.0	-2.0	i	0.0
O=C1NC[C@@H]2CCCN2C1=O	i	/	-4.3	/	-8.6	/	/
c1ccc(-n2ncc3c(NCc4ccco4)ncnc32)cc1	i	-0.4	7.1	-1.1	-1.9	/	/
CC(C)CN(C(=O)COC(=O)C12CC3CC(CC(C3)C1)C2)c1c(N)n(Cc2ccccc2)c(=O)[nH]c1=O	+	12.3	-6.0	-1.9	-5.3	i	9.5*
CCNC(=O)NC(=O)COC(=O)CCc1nc(=O)c2ccccc2n1C	i	3.6	4.7	-2.0	-0.3	/	/
